In ChEMBL document CHEMBL3232750, “Synthesis, structure-activity relationships, and in vitro antibacterial and antifungal activity evaluations of novel pyrazole carboxylic and dicarboxylic acid derivatives” (2014):
Converted amounts (≈) assume the structure as drawn. The source made the active and inactive calls. The rule behind the calls is not given here.

Assays:
Nakaseomyces glabratus = assay: Antifungal activity against Candida glabrata at 25 degC after 48 hrs by agar well diffusion assay; type: functional
Summary of the method: (§1)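 Yeast suspensions of 10^7 CFU/mL were swabbed onto Sabouraud Dextrose Agar and dried about 40 min at 35 °C. Compounds were dissolved in DMSO (2.5 mg/ml initial) and diluted two-fold in DMSO, then loaded into 6 mm wells. Plates: 2 h pre-incubation at 25 °C, then 48 h at 25 °C. MIC read as the lowest concentration inhibiting growth around the well, in duplicate. The C. albicans clinical isolate came from a hospitalized patient at Eskisehir Osmangazi University hospital; the standard strain came from a culture collection.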

Escherichia coli = assay: Antibacterial activity against Escherichia coli at 37 degC after 24 hrs by agar well diffusion assay; type: functional, organism-based
Summary of the method: (§2)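 Compounds dissolved in DMSO at 2.5 mg/ml initial concentration, then serially diluted two-fold in DMSO. Nutrient Agar plates were swabbed with 10^8 CFU/mL bacteria and dried about 40 min at 35 °C. Solution was placed in 6 mm wells, then 2 h pre-incubation at 25 °C and 24 h at 37 °C. MIC is the lowest concentration giving a growth-inhibition zone around the well. Duplicate.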

Staphylococcus aureus [1] = assay: Antibacterial activity against Staphylococcus aureus at 37 degC after 24 hrs by agar well diffusion assay; type: functional; summary of the method: as §2
Candida albicans [2] = assay: Antifungal activity against Candida albicans at 25 degC after 48 hrs by agar well diffusion assay; type: functional; summary of the method: as §1
Candida albicans [3] = assay: Antifungal activity against Candida albicans ESOGU at 25 degC after 48 hrs by agar well diffusion assay; type: functional; summary of the method: as §1
Candida parapsilosis = assay: Antifungal activity against Candida parapsilosis at 25 degC after 48 hrs by agar well diffusion assay; type: functional; details: for MIC: Lodderomyces parapsilosis; summary of the method: as §1
Enterococcus = assay: Antibacterial activity against vancomycin-resistant Enterococcus species at 37 degC after 24 hrs by agar well diffusion assay; type: functional, organism-based
Summary of the method: (§3)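 Bacteria kept on Nutrient Agar slants at 4 °C and subcultured before use. Suspensions of 10^8 CFU/mL were swabbed onto Nutrient Agar and the plates dried 40 min at 35 °C. Compounds were dissolved in DMSO starting at 2.5 mg/ml, serially diluted two-fold, and loaded into 6 mm wells. Plates were pre-incubated 2 h at 25 °C, then 24 h at 37 °C. Inhibition zones were read and the MIC taken as the lowest inhibiting concentration. Duplicates were run.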

Staphylococcus aureus [4] = assay: Antibacterial activity against methicillin-resistant Staphylococcus aureus at 37 degC after 24 hrs by agar well diffusion assay; type: functional; summary of the method: as §3
Candida tropicalis = assay: Antifungal activity against Candida tropicalis at 25 degC after 48 hrs by agar well diffusion assay; type: functional; summary of the method: as §1
Pseudomonas aeruginosa = assay: Antibacterial activity against Pseudomonas aeruginosa at 37 degC after 24 hrs by agar well diffusion assay; type: functional, organism-based; summary of the method: as §2

CCOC(=O)c1c(C(=O)Nc2ccccc2C(F)(F)F)nn(-c2cccc([N+](=O)[O-])c2)c1-c1ccccc1
Activity (Nakaseomyces glabratus): inactive | Activity (Escherichia coli): inactive | Activity (Staphylococcus aureus [1]): inactive | MIC (Candida albicans [2]): 50 µg/mL (≈ 95.3 µM) | MIC (Candida albicans [3]): 50 µg/mL (≈ 95.3 µM) | Activity (Candida parapsilosis): inactive | Activity (Enterococcus): inactive | Activity (Staphylococcus aureus [4]): inactive | Activity (Candida tropicalis): inactive | Activity (Pseudomonas aeruginosa): inactive

O=C(O)c1cnn(-c2cccc([N+](=O)[O-])c2)c1-c1ccccc1
Activity (Nakaseomyces glabratus): inactive | Activity (Escherichia coli): inactive | MIC (Staphylococcus aureus [1]): 50 µg/mL (≈ 162 µM) | MIC (Candida albicans [2]): 25 µg/mL (≈ 80.8 µM) | Activity (Candida albicans [3]): inactive | Activity (Candida parapsilosis): inactive | Activity (Enterococcus): inactive | MIC (Staphylococcus aureus [4]): 25 µg/mL (≈ 80.8 µM) | Activity (Candida tropicalis): inactive | Activity (Pseudomonas aeruginosa): inactive

O=C(Nc1ccc([N+](=O)[O-])cc1)c1nn(-c2cccc([N+](=O)[O-])c2)c(-c2ccccc2)c1C(=O)Nc1ccc([N+](=O)[O-])cc1
Activity (Nakaseomyces glabratus): inactive | Activity (Escherichia coli): inactive | Activity (Staphylococcus aureus [1]): inactive | MIC (Candida albicans [2]): 25 µg/mL (≈ 42.1 µM) | MIC (Candida albicans [3]): 25 µg/mL (≈ 42.1 µM) | MIC (Candida parapsilosis): 25 µg/mL (≈ 42.1 µM) | Activity (Enterococcus): inactive | Activity (Staphylococcus aureus [4]): inactive | MIC (Candida tropicalis): 50 µg/mL (≈ 84.2 µM) | Activity (Pseudomonas aeruginosa): inactive

CCOC(=O)c1c(C(=O)Nc2ccccc2F)nn(-c2cccc([N+](=O)[O-])c2)c1-c1ccccc1
MIC (Nakaseomyces glabratus): 50 µg/mL (≈ 105 µM) | Activity (Escherichia coli): inactive | Activity (Staphylococcus aureus [1]): inactive | MIC (Candida albicans [2]): 25 µg/mL (≈ 52.7 µM) | MIC (Candida albicans [3]): 50 µg/mL (≈ 105 µM) | Activity (Candida parapsilosis): inactive | Activity (Enterococcus): inactive | Activity (Staphylococcus aureus [4]): inactive | Activity (Candida tropicalis): inactive | Activity (Pseudomonas aeruginosa): inactive

CCOC(=O)c1c(C(=O)Nc2cccc(F)c2)nn(-c2cccc([N+](=O)[O-])c2)c1-c1ccccc1
Activity (Nakaseomyces glabratus): inactive | Activity (Escherichia coli): inactive | Activity (Staphylococcus aureus [1]): inactive | MIC (Candida albicans [2]): 25 µg/mL (≈ 52.7 µM) | MIC (Candida albicans [3]): 50 µg/mL (≈ 105 µM) | Activity (Candida parapsilosis): inactive | Activity (Enterococcus): inactive | Activity (Staphylococcus aureus [4]): inactive | Activity (Candida tropicalis): inactive | Activity (Pseudomonas aeruginosa): inactive

O=C(Nc1ccc(F)cc1)c1nn(-c2cccc([N+](=O)[O-])c2)c(-c2ccccc2)c1C(=O)Nc1ccc(F)cc1
Activity (Nakaseomyces glabratus): inactive | Activity (Escherichia coli): inactive | Activity (Staphylococcus aureus [1]): inactive | MIC (Candida albicans [2]): 25 µg/mL (≈ 46.3 µM) | Activity (Candida albicans [3]): inactive | Activity (Candida parapsilosis): inactive | Activity (Enterococcus): inactive | Activity (Staphylococcus aureus [4]): inactive | Activity (Candida tropicalis): inactive | Activity (Pseudomonas aeruginosa): inactive

Cc1ccc(NC(=O)c2nn(-c3cccc([N+](=O)[O-])c3)c(-c3ccccc3)c2C(=O)Nc2ccc(C)cc2)cc1
Activity (Nakaseomyces glabratus): inactive | Activity (Escherichia coli): inactive | Activity (Staphylococcus aureus [1]): inactive | MIC (Candida albicans [2]): 25 µg/mL (≈ 47 µM) | Activity (Candida albicans [3]): inactive | Activity (Candida parapsilosis): inactive | Activity (Enterococcus): inactive | Activity (Staphylococcus aureus [4]): inactive | Activity (Candida tropicalis): inactive | Activity (Pseudomonas aeruginosa): inactive

CNC(=O)NC(=O)c1nn(-c2cccc([N+](=O)[O-])c2)c(-c2ccccc2)c1C(=O)NC(=O)NC
Activity (Nakaseomyces glabratus): inactive | Activity (Escherichia coli): inactive | MIC (Staphylococcus aureus [1]): 50 µg/mL (≈ 107 µM) | MIC (Candida albicans [2]): 25 µg/mL (≈ 53.7 µM) | MIC (Candida albicans [3]): 25 µg/mL (≈ 53.7 µM) | Activity (Candida parapsilosis): inactive | Activity (Enterococcus): inactive | MIC (Staphylococcus aureus [4]): 50 µg/mL (≈ 107 µM) | Activity (Candida tropicalis): inactive | Activity (Pseudomonas aeruginosa): inactive

O=C(Nc1cccc([N+](=O)[O-])c1)c1nn(-c2cccc([N+](=O)[O-])c2)c(-c2ccccc2)c1C(=O)Nc1cccc([N+](=O)[O-])c1
Activity (Nakaseomyces glabratus): inactive | Activity (Escherichia coli): inactive | Activity (Staphylococcus aureus [1]): inactive | MIC (Candida albicans [2]): 25 µg/mL (≈ 42.1 µM) | MIC (Candida albicans [3]): 25 µg/mL (≈ 42.1 µM) | MIC (Candida parapsilosis): 50 µg/mL (≈ 84.2 µM) | Activity (Enterococcus): inactive | Activity (Staphylococcus aureus [4]): inactive | Activity (Candida tropicalis): inactive | Activity (Pseudomonas aeruginosa): inactive

CCNC(=O)NC(=O)c1nn(-c2cccc([N+](=O)[O-])c2)c(-c2ccccc2)c1C(=O)NC(=O)NCC
Activity (Nakaseomyces glabratus): inactive | Activity (Escherichia coli): inactive | Activity (Staphylococcus aureus [1]): inactive | MIC (Candida albicans [2]): 25 µg/mL (≈ 50.7 µM) | MIC (Candida albicans [3]): 25 µg/mL (≈ 50.7 µM) | Activity (Candida parapsilosis): inactive | Activity (Enterococcus): inactive | Activity (Staphylococcus aureus [4]): inactive | Activity (Candida tropicalis): inactive | Activity (Pseudomonas aeruginosa): inactive

O=C(Nc1cccc(F)c1)c1nn(-c2cccc([N+](=O)[O-])c2)c(-c2ccccc2)c1C(=O)Nc1cccc(F)c1
Activity (Nakaseomyces glabratus): inactive | Activity (Escherichia coli): inactive | Activity (Staphylococcus aureus [1]): inactive | MIC (Candida albicans [2]): 50 µg/mL (≈ 92.7 µM) | Activity (Candida albicans [3]): inactive | Activity (Candida parapsilosis): inactive | Activity (Enterococcus): inactive | Activity (Staphylococcus aureus [4]): inactive | Activity (Candida tropicalis): inactive | Activity (Pseudomonas aeruginosa): inactive

Cc1cccc(NC(=O)c2nn(-c3cccc([N+](=O)[O-])c3)c(-c3ccccc3)c2C(=O)Nc2cccc(C)c2)c1
Activity (Nakaseomyces glabratus): inactive | Activity (Escherichia coli): inactive | Activity (Staphylococcus aureus [1]): inactive | Activity (Candida albicans [2]): inactive | Activity (Candida albicans [3]): inactive | Activity (Candida parapsilosis): inactive | Activity (Enterococcus): inactive | Activity (Staphylococcus aureus [4]): inactive | Activity (Candida tropicalis): inactive | Activity (Pseudomonas aeruginosa): inactive

CCNC(=S)NC(=O)c1nn(-c2cccc([N+](=O)[O-])c2)c(-c2ccccc2)c1C(=O)NC(=S)NCC
Activity (Nakaseomyces glabratus): inactive | Activity (Escherichia coli): inactive | Activity (Staphylococcus aureus [1]): inactive | MIC (Candida albicans [2]): 25 µg/mL (≈ 47.6 µM) | MIC (Candida albicans [3]): 25 µg/mL (≈ 47.6 µM) | Activity (Candida parapsilosis): inactive | Activity (Enterococcus): inactive | Activity (Staphylococcus aureus [4]): inactive | Activity (Candida tropicalis): inactive | Activity (Pseudomonas aeruginosa): inactive

O=C(Nc1ccccc1F)c1nn(-c2cccc([N+](=O)[O-])c2)c(-c2ccccc2)c1C(=O)Nc1ccccc1F
Activity (Nakaseomyces glabratus): inactive | Activity (Escherichia coli): inactive | Activity (Staphylococcus aureus [1]): inactive | MIC (Candida albicans [2]): 25 µg/mL (≈ 46.3 µM) | Activity (Candida albicans [3]): inactive | Activity (Candida parapsilosis): inactive | Activity (Enterococcus): inactive | Activity (Staphylococcus aureus [4]): inactive | Activity (Candida tropicalis): inactive | Activity (Pseudomonas aeruginosa): inactive

O=c1[nH][nH]c(=O)c2c(-c3ccccc3)n(-c3cccc([N+](=O)[O-])c3)nc12
Activity (Nakaseomyces glabratus): inactive | Activity (Escherichia coli): inactive | Activity (Staphylococcus aureus [1]): inactive | MIC (Candida albicans [2]): 50 µg/mL (≈ 143 µM) | Activity (Candida albicans [3]): inactive | Activity (Candida parapsilosis): inactive | Activity (Enterococcus): inactive | Activity (Staphylococcus aureus [4]): inactive | Activity (Candida tropicalis): inactive | Activity (Pseudomonas aeruginosa): inactive

O=C(Nc1ccccc1C(F)(F)F)c1nn(-c2cccc([N+](=O)[O-])c2)c(-c2ccccc2)c1C(=O)Nc1ccccc1C(F)(F)F
Activity (Nakaseomyces glabratus): inactive | Activity (Escherichia coli): inactive | Activity (Staphylococcus aureus [1]): inactive | MIC (Candida albicans [2]): 25 µg/mL (≈ 39.1 µM) | MIC (Candida albicans [3]): 50 µg/mL (≈ 78.2 µM) | Activity (Candida parapsilosis): inactive | Activity (Enterococcus): inactive | Activity (Staphylococcus aureus [4]): inactive | Activity (Candida tropicalis): inactive | Activity (Pseudomonas aeruginosa): inactive

CCOC(=O)c1c(C(=O)Nc2ccc(F)cc2)nn(-c2cccc([N+](=O)[O-])c2)c1-c1ccccc1
Activity (Nakaseomyces glabratus): inactive | Activity (Escherichia coli): inactive | Activity (Staphylococcus aureus [1]): inactive | MIC (Candida albicans [2]): 50 µg/mL (≈ 105 µM) | MIC (Candida albicans [3]): 50 µg/mL (≈ 105 µM) | Activity (Candida parapsilosis): inactive | Activity (Enterococcus): inactive | Activity (Staphylococcus aureus [4]): inactive | Activity (Candida tropicalis): inactive | Activity (Pseudomonas aeruginosa): inactive

CCOC(=O)c1c(C(=O)Nc2cccc(C(F)(F)F)c2)nn(-c2cccc([N+](=O)[O-])c2)c1-c1ccccc1
Activity (Nakaseomyces glabratus): inactive | Activity (Escherichia coli): inactive | Activity (Staphylococcus aureus [1]): inactive | MIC (Candida albicans [2]): 25 µg/mL (≈ 47.7 µM) | MIC (Candida albicans [3]): 50 µg/mL (≈ 95.3 µM) | Activity (Candida parapsilosis): inactive | Activity (Enterococcus): inactive | Activity (Staphylococcus aureus [4]): inactive | MIC (Candida tropicalis): 50 µg/mL (≈ 95.3 µM) | Activity (Pseudomonas aeruginosa): inactive

O=C(Nc1cccc(C(F)(F)F)c1)c1nn(-c2cccc([N+](=O)[O-])c2)c(-c2ccccc2)c1C(=O)Nc1cccc(C(F)(F)F)c1
Activity (Nakaseomyces glabratus): inactive | Activity (Escherichia coli): inactive | Activity (Staphylococcus aureus [1]): inactive | MIC (Candida albicans [2]): 50 µg/mL (≈ 78.2 µM) | Activity (Candida albicans [3]): inactive | Activity (Candida parapsilosis): inactive | Activity (Enterococcus): inactive | Activity (Staphylococcus aureus [4]): inactive | Activity (Candida tropicalis): inactive | Activity (Pseudomonas aeruginosa): inactive

CCOC(=O)c1c(C(=O)Nc2ccc(C(F)(F)F)cc2)nn(-c2cccc([N+](=O)[O-])c2)c1-c1ccccc1
Activity (Nakaseomyces glabratus): inactive | Activity (Escherichia coli): inactive | Activity (Staphylococcus aureus [1]): inactive | MIC (Candida albicans [2]): 25 µg/mL (≈ 47.7 µM) | MIC (Candida albicans [3]): 25 µg/mL (≈ 47.7 µM) | Activity (Candida parapsilosis): inactive | Activity (Enterococcus): inactive | Activity (Staphylococcus aureus [4]): inactive | Activity (Candida tropicalis): inactive | Activity (Pseudomonas aeruginosa): inactive
